From ChEMBL document CHEMBL3994633, “Exploration of phenylpropanoic acids as agonists of the free fatty acid receptor 4 (FFA4): Identification of an orally efficacious FFA4 agonist” (Bioorg Med Chem Lett, 2017)
Residue numbers refer to the chain shown, from its start.

How the values were obtained:
[1] = target: T1, Free fatty acid receptor 1 (Homo sapiens, UniProt O14842); experiment: Agonist activity at human FFA1 receptor expressed in human U2OS cells co-expressing Galpha16 assessed as calcium mobilization by Fluo-4 dye based FLIPR assay; assay type: functional, cell-based; details: read-out: EC50
T1 sequence (O14842 whole entry): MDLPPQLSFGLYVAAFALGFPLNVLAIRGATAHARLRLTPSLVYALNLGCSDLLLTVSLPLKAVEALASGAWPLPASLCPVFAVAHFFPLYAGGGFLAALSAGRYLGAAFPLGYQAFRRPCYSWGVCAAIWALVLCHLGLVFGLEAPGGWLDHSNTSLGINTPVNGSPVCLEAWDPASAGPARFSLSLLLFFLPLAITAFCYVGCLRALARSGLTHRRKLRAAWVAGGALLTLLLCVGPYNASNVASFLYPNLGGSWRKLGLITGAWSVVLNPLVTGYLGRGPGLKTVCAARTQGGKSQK
Method in brief: (§1)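 U2OS cells transiently expressing human FFA1 or FFA4. Agonism measured from a ten-point dose-response curve with FLIPR readout, giving EC50 (nM) and efficacy (% max response). Values are means of three experiments.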

[2] = target: T2, Free fatty acid receptor 2 (Homo sapiens, UniProt O15552); experiment: Agonist activity at human FFA2 receptor by FLIPR assay
T2 sequence (O15552 whole entry): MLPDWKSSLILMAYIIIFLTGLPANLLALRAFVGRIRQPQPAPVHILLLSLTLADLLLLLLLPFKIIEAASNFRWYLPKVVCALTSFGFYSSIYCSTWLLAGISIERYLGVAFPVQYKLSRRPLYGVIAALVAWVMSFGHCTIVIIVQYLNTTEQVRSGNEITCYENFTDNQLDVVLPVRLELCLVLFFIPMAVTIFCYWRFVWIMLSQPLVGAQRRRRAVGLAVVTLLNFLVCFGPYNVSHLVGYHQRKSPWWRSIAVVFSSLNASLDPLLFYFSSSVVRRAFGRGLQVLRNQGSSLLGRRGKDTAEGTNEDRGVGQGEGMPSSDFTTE
Method in brief: (§2)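 Human FFA2 or FFA3 agonism tested in FLIPR-based full-curve functional assays. EC50 (nM) and max response (%) reported.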

[3] = Half life in C57BL/6J mouse at 10 mg/kg, po; assay type: ADME, organism-based; details: in vivo
[4] = Clearance in C57BL/6J mouse at 4.2 mg/kg, iv; assay type: ADME, organism-based; details: in vivo
Method in brief: (§3)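 C57BL/6J mice (n = 2) dosed intravenously at 3 or 4.2 mg/kg. Clearance (mL/min/kg) and AUC (hr*ng/mL) derived from plasma concentrations.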

[5] = Cmax in C57BL/6J mouse at 10 mg/kg, po; assay type: ADME, organism-based; design: dose 10 mg/kg, route oral; details: in vivo
Method in brief: (§4)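 C57BL/6J mice (n = 2), single oral dose of 10 mg/kg given as a suspension in 0.5% HMPC: 0.1% Tween. Plasma Cmax and AUC (hr*ng/mL) measured; %F calculated against the IV leg.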

[6] = target: Free fatty acid receptor 1 (Mus musculus, UniProt Q76JU9); experiment: Agonist activity at mouse FFA1 receptor
Free fatty acid receptor 1 (Mus musculus, UniProt Q76JU9), sequence (Q76JU9 whole entry): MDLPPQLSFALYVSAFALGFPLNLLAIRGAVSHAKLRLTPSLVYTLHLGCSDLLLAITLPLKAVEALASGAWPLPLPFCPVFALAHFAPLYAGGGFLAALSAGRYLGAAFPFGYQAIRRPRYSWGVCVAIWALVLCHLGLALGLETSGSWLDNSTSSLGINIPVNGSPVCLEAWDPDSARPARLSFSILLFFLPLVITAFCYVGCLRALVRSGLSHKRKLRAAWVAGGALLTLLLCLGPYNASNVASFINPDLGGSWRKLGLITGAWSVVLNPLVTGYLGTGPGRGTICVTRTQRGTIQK

[7] = AUC in C57BL/6J mouse at 10 mg/kg, po; assay type: ADME, organism-based; details: in vivo; method in brief: as §4
Rattus norvegicus [8] = experiment: Antidiabetic activity in ZDF rat assessed as plasma glucose level at 10 mg/kg bid for 14 days (reference value: 192 mg/dl); assay type: functional
[9] = Protein binding in human plasma; assay type: ADME, cell-free; details: read-out: PPB
[10] = target: T3, Free fatty acid receptor 4 (Rattus norvegicus, UniProt Q2AC31); experiment: Agonist activity at rat FFA4 receptor
T3 sequence (Q2AC31 whole entry): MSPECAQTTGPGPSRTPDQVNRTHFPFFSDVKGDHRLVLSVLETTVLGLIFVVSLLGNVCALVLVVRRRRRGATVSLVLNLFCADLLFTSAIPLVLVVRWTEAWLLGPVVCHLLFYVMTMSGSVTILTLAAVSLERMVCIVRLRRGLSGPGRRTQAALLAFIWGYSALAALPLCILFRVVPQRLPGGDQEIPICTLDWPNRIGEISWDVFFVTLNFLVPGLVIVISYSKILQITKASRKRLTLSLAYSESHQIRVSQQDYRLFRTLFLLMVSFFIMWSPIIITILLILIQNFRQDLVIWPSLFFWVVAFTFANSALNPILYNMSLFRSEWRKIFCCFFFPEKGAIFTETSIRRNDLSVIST

[11] = target: T4, Free fatty acid receptor 4 (Rattus norvegicus) (UniProt Q2AC31); experiment: Agonist activity at rat FFA4 receptor relative to control
T4 sequence (whole entry): T3 sequence (Q2AC31 whole entry)

[12] = target: T1, Free fatty acid receptor 1; experiment: Agonist activity at human FFA1 receptor expressed in human U2OS cells co-expressing Galpha16 assessed as calcium mobilization by Fluo-4 dye based FLIPR assay relative to GSK137647A; assay type: functional, cell-based; method in brief: as §1
[13] = target: T5, Free fatty acid receptor 4 (Mus musculus, UniProt Q7TMA4); experiment: Agonist activity at mouse FFA4 receptor
T5 sequence (Q7TMA4 whole entry): T3 sequence (Q2AC31 whole entry) with R15H, P17L, L42V, V66A, V75A, S328N, E348D, I351V, T361S

[14] = target: T6, Free fatty acid receptor 4 (Homo sapiens, UniProt Q5NUL3); experiment: Agonist activity at human FFA4 receptor expressed in human U2OS cells co-expressing Galpha16 assessed as calcium mobilization by Fluo-4 dye based FLIPR assay; assay type: functional, cell-based; method in brief: as §1
T6 sequence (Q5NUL3 whole entry): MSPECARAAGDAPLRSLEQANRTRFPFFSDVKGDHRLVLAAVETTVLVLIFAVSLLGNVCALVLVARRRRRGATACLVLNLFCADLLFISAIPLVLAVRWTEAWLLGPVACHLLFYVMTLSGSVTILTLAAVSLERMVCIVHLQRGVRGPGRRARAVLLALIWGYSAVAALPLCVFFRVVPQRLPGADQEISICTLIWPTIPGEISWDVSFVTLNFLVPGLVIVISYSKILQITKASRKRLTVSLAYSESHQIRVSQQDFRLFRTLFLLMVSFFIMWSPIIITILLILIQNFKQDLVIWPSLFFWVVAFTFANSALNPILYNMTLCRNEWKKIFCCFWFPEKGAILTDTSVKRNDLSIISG

Rattus norvegicus [15] = experiment: Antidiabetic activity in ZDF rat assessed as plasma glucose level at 100 mg/kg bid for 14 days (reference value: 192 mg/dl); assay type: functional
[16] = target: T7, Free fatty acid receptor 4 (Mus musculus) (UniProt Q7TMA4); experiment: Agonist activity at mouse FFA4 receptor relative to control
T7 sequence (whole entry): T3 sequence (Q2AC31 whole entry) with R15H, P17L, L42V, V66A, V75A, S328N, E348D, I351V, T361S

[17] = target: Free fatty acid receptor 1 (Mus musculus) (UniProt Q76JU9); experiment: Agonist activity at mouse FFA1 receptor relative to control
Free fatty acid receptor 1 (Mus musculus), sequence (Q76JU9 whole entry): as the sequence (Q76JU9 whole entry) above

[18] = target: Free fatty acid receptor 1 (Rattus norvegicus, UniProt Q8K3T4); experiment: Agonist activity at rat FFA1 receptor
Free fatty acid receptor 1 (Rattus norvegicus, UniProt Q8K3T4), sequence (Q8K3T4 whole entry): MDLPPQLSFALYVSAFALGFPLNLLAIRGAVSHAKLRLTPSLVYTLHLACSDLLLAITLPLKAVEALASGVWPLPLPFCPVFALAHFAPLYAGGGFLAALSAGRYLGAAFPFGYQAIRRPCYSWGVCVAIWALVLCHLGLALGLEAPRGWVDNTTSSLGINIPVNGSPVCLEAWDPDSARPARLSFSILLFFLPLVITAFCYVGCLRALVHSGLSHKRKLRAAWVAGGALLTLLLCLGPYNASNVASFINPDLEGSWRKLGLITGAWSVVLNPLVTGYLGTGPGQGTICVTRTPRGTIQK

Mus musculus [19] = experiment: Antidiabetic activity in db/db mouse assessed as reduction in HbA1c level at 100 mg/kg, po bid after 2 weeks relative to control; assay type: functional; design: scale not given: the % may be the effect or the level left
Method in brief: (§5)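 Fed db/db mice given vehicle or 100 mg/kg orally twice daily for 2 weeks. Blood glucose measured before treatment and after 1 and 2 weeks; HbA1c measured before and after 2 weeks.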

[20] = AUC in C57BL/6J mouse at 4.2 mg/kg, iv; assay type: ADME, organism-based; details: in vivo; method in brief: as §3
Rattus norvegicus [21] = species: Rattus norvegicus; experiment: Selectivity ratio of EC50 for rat FFA1 receptor to EC50 for rat FFA4 receptor
Mus musculus [22] = experiment: Antidiabetic activity in db/db mouse assessed as plasma glucose level at 100 mg/kg, po bid after 2 weeks (reference value: 276 mg/dl); assay type: functional; method in brief: as §5
[23] = target: T8, Free fatty acid receptor 4 (Homo sapiens) (UniProt Q5NUL3); experiment: Agonist activity at human FFA4 receptor expressed in human U2OS cells co-expressing Galpha16 assessed as calcium mobilization by Fluo-4 dye based FLIPR assay relative to GSK137647A; assay type: functional, cell-based; method in brief: as §1
T8 sequence (whole entry): T6 sequence (Q5NUL3 whole entry)

Homo sapiens = species: Homo sapiens; experiment: Selectivity ratio of EC50 for human FFA1 receptor expressed in human U2OS cells co-expressing Galpha16 to EC50 for human FFA4 receptor expressed in human U2OS cells co-expressing Galpha16; assay type: cell-based
Mus musculus [24] = species: Mus musculus; experiment: Selectivity ratio of EC50 for mouse FFA1 receptor to EC50 for mouse FFA4 receptor
[25] = target: T9, Free fatty acid receptor 2 (Homo sapiens) (UniProt O15552); experiment: Agonist activity at human FFA2 receptor by FLIPR assay relative to control; method in brief: as §2
T9 sequence (whole entry): T2 sequence (O15552 whole entry)

[26] = target: T10, Free fatty acid receptor 3 (Homo sapiens, UniProt O14843); experiment: Agonist activity at human FFA3 receptor by FLIPR assay; method in brief: as §2
T10 sequence (O14843 whole entry): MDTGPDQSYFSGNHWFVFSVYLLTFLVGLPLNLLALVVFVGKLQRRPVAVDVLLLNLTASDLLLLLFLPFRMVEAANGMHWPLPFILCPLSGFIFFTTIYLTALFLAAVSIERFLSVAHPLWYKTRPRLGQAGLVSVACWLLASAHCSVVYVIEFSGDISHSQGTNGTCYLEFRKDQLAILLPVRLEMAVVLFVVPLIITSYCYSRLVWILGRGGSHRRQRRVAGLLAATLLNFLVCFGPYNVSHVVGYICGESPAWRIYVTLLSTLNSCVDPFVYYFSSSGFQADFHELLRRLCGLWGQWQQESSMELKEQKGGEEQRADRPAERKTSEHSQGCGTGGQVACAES

[27] = Oral bioavailability in C57BL/6J mouse at 10 mg/kg; assay type: ADME, organism-based; details: in vivo; method in brief: as §4

COc1ccc(C(F)(F)F)cc1COc1ccc(CCC(=O)O)cc1C
EC50 [1]: 11.8 µM | EC50 [2]: 25.3 µM | half-life [3]: 1.7 h | clearance [4]: 20 mL/min/kg | Cmax [5]: 6780 ng/mL | EC50 [6]: 6.21 µM | AUC [7]: 9440 ng·h/mL | Activity (Rattus norvegicus [8]): 151 mg/dL | fraction unbound [9]: 0.001 | EC50 [10]: 0.23 µM | %max [11]: 110% | %max [12]: 105% | EC50 [13]: 0.07 µM | EC50 [14]: 0.299 µM | Activity (Rattus norvegicus [15]): 139 mg/dL | %max [16]: 108% | %max [17]: 83% | EC50 [18]: > 30 µM | Activity (Mus musculus [19]): 1.6% | AUC [20]: 3620 ng·h/mL | Ratio EC50 (Rattus norvegicus [21]): > 85 | Activity (Mus musculus [22]): 106 mg/dL | %max [23]: 124% | Ratio EC50 (Homo sapiens): 40 | Ratio EC50 (Mus musculus [24]): > 85 | %max [25]: 59% | EC50 [26]: > 50 µM | bioavailability [27]: 110%
